Test results as given in ChEMBL document CHEMBL1141780, “Diterpenoid, steroid, and triterpenoid agonists of liver X receptors from diversified terrestrial plants and marine sources” (J Nat Prod, 2005).
Activity calls are given as the source filed them. The rule behind the calls is not given here.

molecular target: Liver X receptor (LXR alpha AND LXR beta) (Homo sapiens) (UniProt Q13133+P55055); test: Selectivity of human recombinant LXRalpha over human recombinant LXRbeta; format: protein assay; conditions: not given

Row | SMILES | fold change (FC)
1 | CC(C)[C@H](C)[C@@]1(C)C[C@@H]1[C@@H](C)[C@H]1CC[C@H]2[C@@H]3CC=C4C[C@@H](O)CC[C@]4(C)[C@@]3(O)[C@H](O)C[C@]12C | 40

molecular target: T1, Oxysterols receptor LXR-alpha (Homo sapiens) (UniProt Q13133); test: Activity of human recombinant LXRalpha ligand binding domain-mediated transcriptional activity in human HEK293 cells with Gal4 reporter plasmid at 100 uM by luciferase reporter assay; format: cell-based; conditions: not given
T1 sequence (whole entry): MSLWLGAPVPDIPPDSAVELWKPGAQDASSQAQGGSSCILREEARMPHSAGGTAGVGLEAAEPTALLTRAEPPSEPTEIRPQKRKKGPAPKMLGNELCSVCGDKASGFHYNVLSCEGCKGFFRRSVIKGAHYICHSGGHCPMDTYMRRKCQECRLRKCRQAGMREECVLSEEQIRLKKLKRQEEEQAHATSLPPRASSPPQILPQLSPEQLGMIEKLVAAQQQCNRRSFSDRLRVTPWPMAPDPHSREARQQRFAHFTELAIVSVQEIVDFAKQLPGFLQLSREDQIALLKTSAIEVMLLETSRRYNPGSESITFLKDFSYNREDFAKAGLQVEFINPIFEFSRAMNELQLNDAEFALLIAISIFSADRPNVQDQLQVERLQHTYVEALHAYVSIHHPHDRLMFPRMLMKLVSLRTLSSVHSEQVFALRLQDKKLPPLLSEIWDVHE
Method in brief: (§1)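 Cell-based transactivation in HEK-293 cells with chimeric constructs: yeast Gal4 DNA-binding domain fused to the hinge region and LBD of LXRα or LXRβ. Agonist activity is read as fold induction over DMSO control.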

Row | SMILES | fold change (FC)
2 | C=C[C@@]1(C)CC=C2[C@@H](CC[C@@H]3[C@](C)(C(=O)O)CCC[C@@]23C)C1 | 15.9

molecular target: T2, Oxysterols receptor LXR-alpha (Homo sapiens, UniProt Q13133); test: Agonist activity at human recombinant LXRalpha expressed in Escherichia coli BL21 cells assessed as association of recombinant SRC1 to LXRalpha ligand binding domain by HTRF assay; conditions: not given
T2 sequence (Q13133 whole entry): T1 sequence (whole entry)

Row | SMILES | EC50 [nM]
3 | C=C(CC[C@@H](C)[C@H]1CC[C@H]2[C@@H]3[C@@H](O)[C@@H](O)[C@@]4(O)C[C@@H](O)CC[C@]4(C)[C@H]3CC[C@]12C)C(C)C | 170
4 | CC(=O)Oc1ccc2c(c1)[C@@]1(C)CCC[C@](C)(C(=O)OC(=O)[C@@]3(C)CCC[C@]4(C)c5cc(OC(C)=O)ccc5CC[C@@H]34)[C@@H]1CC2 [ACETYL PODOCARPIC ACID ANHYDRIDE] | 1
5 | CC(C)CCC[C@@H](C)[C@H]1CC[C@H]2C3=CC(=O)[C@H]4C[C@@H](O)CC[C@]4(C)[C@@]3(O)CC[C@]12C [VIPERIDONE] | > 15000
6 | C=C(C)[C@@H]1CC[C@]2(C(=O)O)CC[C@]3(C)[C@H](CC[C@@H]4[C@@]5(C)CC[C@H](O)C(C)(C)[C@@H]5CC[C@]43C)[C@@H]12 [BETULINIC ACID] | > 50000
7 | CC(C)[C@H](C)[C@@]1(C)C[C@@H]1[C@@H](C)[C@H]1CC[C@H]2[C@@H]3C[C@@H](O)[C@@]4(O)C[C@@H](O)CC[C@]4(C)[C@@]3(O)[C@H](O)C[C@]12C | 50
8 | C=C[C@@]1(C)CC=C2[C@@H](CC[C@@H]3[C@](C)(C(=O)O)CCC[C@@]23C)C1 | 180
9 | CC(C)[C@H](C)[C@@]1(C)C[C@@H]1[C@@H](C)[C@H]1CC[C@H]2[C@@H]3CC=C4C[C@@H](O)CC[C@]4(C)[C@@]3(O)[C@H](O)C[C@]12C | 450

molecular target: T3, Oxysterols receptor LXR-beta (Homo sapiens) (UniProt P55055); test: Activity of human recombinant LXRbeta ligand binding domain-mediated transcriptional activity in human HEK293 cells with Gal4 reporter plasmid by luciferase reporter assay; format: cell-based; conditions: not given; method in brief: as §1
T3 sequence (whole entry): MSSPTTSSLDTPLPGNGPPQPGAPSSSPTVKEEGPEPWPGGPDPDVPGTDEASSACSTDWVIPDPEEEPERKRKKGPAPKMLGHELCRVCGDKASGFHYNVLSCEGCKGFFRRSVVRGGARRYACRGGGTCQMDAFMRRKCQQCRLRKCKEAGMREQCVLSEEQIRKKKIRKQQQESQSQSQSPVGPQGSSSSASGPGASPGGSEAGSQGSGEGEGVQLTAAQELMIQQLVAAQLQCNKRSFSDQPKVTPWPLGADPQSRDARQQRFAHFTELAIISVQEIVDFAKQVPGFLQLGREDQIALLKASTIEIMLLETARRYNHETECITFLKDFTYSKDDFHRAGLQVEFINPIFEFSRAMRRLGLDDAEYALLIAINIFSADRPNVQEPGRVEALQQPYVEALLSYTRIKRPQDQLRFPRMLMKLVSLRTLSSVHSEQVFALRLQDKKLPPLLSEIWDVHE

Row | SMILES | fold change (FC)
10 | CC(=O)Oc1ccc2c(c1)[C@@]1(C)CCC[C@](C)(C(=O)OC(=O)[C@@]3(C)CCC[C@]4(C)c5cc(OC(C)=O)ccc5CC[C@@H]34)[C@@H]1CC2 [ACETYL PODOCARPIC ACID ANHYDRIDE] | 85

molecular target: T1, Oxysterols receptor LXR-alpha (Homo sapiens); test: Activity of human recombinant LXRalpha ligand binding domain-mediated transcriptional activity in human HEK293 cells with Gal4 reporter plasmid at 30 uM by luciferase reporter assay; format: cell-based; conditions: not given; method in brief: as §1

Row | SMILES | fold change (FC)
11 | CC(C)[C@H](C)[C@@]1(C)C[C@@H]1[C@@H](C)[C@H]1CC[C@H]2[C@@H]3CC=C4C[C@@H](O)CC[C@]4(C)[C@@]3(O)[C@H](O)C[C@]12C | 10.1

molecular target: T3, Oxysterols receptor LXR-beta (Homo sapiens); test: Activity of human recombinant LXRbeta ligand binding domain-mediated transcriptional activity in human HEK293 cells with Gal4 reporter plasmid at 30 uM by luciferase reporter assay; format: cell-based; conditions: not given; method in brief: as §1

Row | SMILES | Activity
12 | CC(C)[C@H](C)[C@@]1(C)C[C@@H]1[C@@H](C)[C@H]1CC[C@H]2[C@@H]3CC=C4C[C@@H](O)CC[C@]4(C)[C@@]3(O)[C@H](O)C[C@]12C | inactive

molecular target: T1, Oxysterols receptor LXR-alpha (Homo sapiens); test: Activity of human recombinant LXRalpha ligand binding domain-mediated transcriptional activity in human HEK293 cells with Gal4 reporter plasmid by luciferase reporter assay; format: cell-based; conditions: not given; method in brief: as §1

Row | SMILES | fold change (FC)
13 | CC(=O)Oc1ccc2c(c1)[C@@]1(C)CCC[C@](C)(C(=O)OC(=O)[C@@]3(C)CCC[C@]4(C)c5cc(OC(C)=O)ccc5CC[C@@H]34)[C@@H]1CC2 [ACETYL PODOCARPIC ACID ANHYDRIDE] | 50

molecular target: T3, Oxysterols receptor LXR-beta (Homo sapiens); conditions: BL21

Row | SMILES | LC50 [nM]
14 | CC(=O)Oc1ccc2c(c1)[C@@]1(C)CCC[C@](C)(C(=O)OC(=O)[C@@]3(C)CCC[C@]4(C)c5cc(OC(C)=O)ccc5CC[C@@H]34)[C@@H]1CC2 [ACETYL PODOCARPIC ACID ANHYDRIDE] | 1
15 | C=C(C)[C@@H]1CC[C@]2(C(=O)O)CC[C@]3(C)[C@H](CC[C@@H]4[C@@]5(C)CC[C@H](O)C(C)(C)[C@@H]5CC[C@]43C)[C@@H]12 [BETULINIC ACID] | > 25000
16 | CC(C)[C@H](C)[C@@]1(C)C[C@@H]1[C@@H](C)[C@H]1CC[C@H]2[C@@H]3C[C@@H](O)[C@@]4(O)C[C@@H](O)CC[C@]4(C)[C@@]3(O)[C@H](O)C[C@]12C | 200
17 | C=C[C@@]1(C)CC=C2[C@@H](CC[C@@H]3[C@](C)(C(=O)O)CCC[C@@]23C)C1 | 1490
18 | CC(C)[C@H](C)[C@@]1(C)C[C@@H]1[C@@H](C)[C@H]1CC[C@H]2[C@@H]3CC=C4C[C@@H](O)CC[C@]4(C)[C@@]3(O)[C@H](O)C[C@]12C | 50000

molecular target: T3, Oxysterols receptor LXR-beta (Homo sapiens); test: Agonist activity at human recombinant LXRbeta expressed in Escherichia coli BL21 cells assessed as association of recombinant SRC1 to LXRbeta ligand binding domain at 10 uM by HTRF assay; conditions: not given

Row | SMILES | Activity
19 | C=C(CC[C@@H](C)[C@H]1CC[C@H]2[C@@H]3[C@@H](O)[C@@H](O)[C@@]4(O)C[C@@H](O)CC[C@]4(C)[C@H]3CC[C@]12C)C(C)C | inactive
20 | CC(C)[C@H](C)[C@@]1(C)C[C@@H]1[C@@H](C)[C@H]1CC[C@H]2[C@@H]3C[C@@H](O)[C@@]4(O)C[C@@H](O)CC[C@]4(C)[C@@]3(O)[C@H](O)C[C@]12C | inactive

molecular target: T4, Oxysterols receptor LXR-beta (Homo sapiens, UniProt P55055); test: Agonist activity at human recombinant LXRbeta expressed in Escherichia coli BL21 cells assessed as association of recombinant SRC1 to LXRbeta ligand binding domain by HTRF assay; conditions: not given
T4 sequence (P55055 whole entry): T3 sequence (whole entry)

Row | SMILES | EC50 [nM]
21 | CC(=O)Oc1ccc2c(c1)[C@@]1(C)CCC[C@](C)(C(=O)OC(=O)[C@@]3(C)CCC[C@]4(C)c5cc(OC(C)=O)ccc5CC[C@@H]34)[C@@H]1CC2 [ACETYL PODOCARPIC ACID ANHYDRIDE] | < 3
22 | C=C(C)[C@@H]1CC[C@]2(C(=O)O)CC[C@]3(C)[C@H](CC[C@@H]4[C@@]5(C)CC[C@H](O)C(C)(C)[C@@H]5CC[C@]43C)[C@@H]12 [BETULINIC ACID] | > 50000
23 | C=C[C@@]1(C)CC=C2[C@@H](CC[C@@H]3[C@](C)(C(=O)O)CCC[C@@]23C)C1 | > 50000

molecular target: T3, Oxysterols receptor LXR-beta (Homo sapiens); test: Activity of human recombinant LXRbeta ligand binding domain-mediated transcriptional activity in human HEK293 cells with Gal4 reporter plasmid at 100 uM by luciferase reporter assay; format: cell-based; conditions: not given; method in brief: as §1

Row | SMILES | fold change (FC)
24 | C=C[C@@]1(C)CC=C2[C@@H](CC[C@@H]3[C@](C)(C(=O)O)CCC[C@@]23C)C1 | 5.6
